# Test results from ChEMBL document CHEMBL3864182, “Discovery and Optimization of a Novel Triazole Series of GPR142 Agonists for the Treatment of Type 2 Diabetes” (ACS Med Chem Lett, 2016).
# Calls of active or inactive are those of the source. No cut-off for these calls is given here.
# Assays:
# [1] = biological target: T1, Probable G-protein coupled receptor 142 (Homo sapiens, UniProt Q7Z601); experiment: Agonist activity at human GPR142 expressed in CHO cells measured for 3 to 5 mins by Fluo-4AM dye-based FLIPR assay; type: cell-based
# T1 sequence (Q7Z601 whole entry): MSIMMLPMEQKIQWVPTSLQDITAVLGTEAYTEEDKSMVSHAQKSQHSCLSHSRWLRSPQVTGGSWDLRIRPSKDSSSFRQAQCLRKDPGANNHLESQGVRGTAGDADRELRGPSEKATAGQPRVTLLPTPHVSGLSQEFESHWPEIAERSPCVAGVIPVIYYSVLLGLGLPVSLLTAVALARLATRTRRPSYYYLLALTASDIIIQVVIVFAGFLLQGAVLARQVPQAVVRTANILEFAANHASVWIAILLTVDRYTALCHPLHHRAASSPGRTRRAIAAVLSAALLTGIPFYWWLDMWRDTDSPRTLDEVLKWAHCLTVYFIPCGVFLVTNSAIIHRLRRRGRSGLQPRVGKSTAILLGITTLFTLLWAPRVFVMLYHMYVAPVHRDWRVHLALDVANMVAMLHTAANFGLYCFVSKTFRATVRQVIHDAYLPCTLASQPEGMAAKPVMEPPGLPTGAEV
# [2] = biological target: T2, Probable G-protein coupled receptor 142 (Mus musculus, UniProt Q7TQN9); experiment: Agonist activity at mouse GPR142 expressed in CHO cells measured for 3 to 5 mins by Fluo-4AM dye-based FLIPR assay; type: cell-based
# T2 sequence (Q7TQN9 whole entry): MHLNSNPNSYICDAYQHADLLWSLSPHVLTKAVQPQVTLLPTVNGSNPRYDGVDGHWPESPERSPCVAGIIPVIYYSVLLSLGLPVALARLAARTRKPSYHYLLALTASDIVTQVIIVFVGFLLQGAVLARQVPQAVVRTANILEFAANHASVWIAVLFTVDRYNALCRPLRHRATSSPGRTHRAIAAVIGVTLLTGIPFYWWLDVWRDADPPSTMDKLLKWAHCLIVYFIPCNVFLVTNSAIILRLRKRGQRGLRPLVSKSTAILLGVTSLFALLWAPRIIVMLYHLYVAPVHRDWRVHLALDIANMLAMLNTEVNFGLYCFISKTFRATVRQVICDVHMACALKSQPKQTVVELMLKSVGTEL
# [3] = biological target: T1, Probable G-protein coupled receptor 142; experiment: Agonist activity at human GPR142 expressed in CHO cells measured after 30 to 60 mins by IP-One assay; type: cell-based
# [4] = biological target: T2, Probable G-protein coupled receptor 142; experiment: Agonist activity at mouse GPR142 expressed in CHO cells measured after 30 to 60 mins by IP-One assay; type: cell-based
# [5] = Metabolic stability in human liver microsomes assessed as compound remaining at 1 uM measured after 30 mins; type: ADME; conditions: read-out: Stability
# [6] = Metabolic stability in rat liver microsomes assessed as compound remaining at 1 uM measured after 30 mins; type: ADME; conditions: read-out: Stability
# [7] = Metabolic stability in mouse liver microsomes assessed as compound remaining at 1 uM measured after 30 mins; type: ADME; conditions: read-out: Stability
# [8] = Solubility of the compound in PBS at pH 2; type: physicochemical
# [9] = Solubility of the compound in PBS at pH 7; type: physicochemical
# [10] = Lipophilicity, log D of the compound at pH 7; type: physicochemical; conditions: buffer
# Cytochrome P450 2D6 = Cytochrome P450 2D6 (Homo sapiens, UniProt P10635); experiment: Inhibition of CYP2D6 (unknown origin); type: ADME
# Cytochrome P450 3A4 = Cytochrome P450 3A4 (Homo sapiens, UniProt P08684); experiment: Inhibition of CYP3A4 (unknown origin); type: ADME
# [11] = biological target: Sodium channel protein type 5 subunit alpha (Homo sapiens, UniProt Q14524); experiment: Inhibition of Nav1.5 (unknown origin)
# [12] = biological target: Voltage-dependent L-type calcium channel subunit alpha-1C (Homo sapiens, UniProt Q13936); experiment: Inhibition of Cav1.2 (unknown origin)
# [13] = Apparent permeability in pig LLC-PK1 cells at 5 uM measured after 3 hrs; type: ADME, cell-based, Sus scrofa
# [14] = Plasma clearance in Sprague-Dawley rat at 1 mg/kg, iv or 2 mg/kg, po; type: ADME, organism-based
# [15] = Unbound clearance in Sprague-Dawley rat plasma at 1 mg/kg, iv or 2 mg/kg, po; type: ADME, organism-based; conditions: in vivo
# Method in brief: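 Rat pharmacokinetic study; plasma clearance corrected for plasma protein binding as Clu = Clp/fu, where fu is the unbound fraction in plasma.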
# [16] = Half life in Sprague-Dawley rat at 1 mg/kg, iv or 2 mg/kg, po; type: ADME, organism-based; conditions: in vivo
# [17] = Oral bioavailability in Sprague-Dawley rat at 2 mg/kg; type: ADME, organism-based; conditions: in vivo
# [18] = Fraction unbound in Sprague-Dawley rat plasma at 1 mg/kg, iv or 2 mg/kg, po; type: ADME, organism-based
# [19] = biological target: T3, Probable G-protein coupled receptor 142 (Mus musculus) (UniProt Q7TQN9); experiment: Agonist activity at GPR142 in mouse islets assessed as potentiation of glucose-stimulated insulin secretion at 3 to 10 uM in presence of 16 mM glucose
# T3 sequence (whole entry): T2 sequence (Q7TQN9 whole entry)
# Method in brief: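 Ex vivo insulin secretion in freshly isolated mouse islets, tested at low (2 mM) and high (16 mM) glucose. GLP-1 was run as a reference in the same experiment. Each treatment was compared with vehicle by 1-way ANOVA.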
# Mus musculus [20] = experiment: Antihyperglycemic activity in fasted C57BL/6 mouse assessed as reduction in glucose AUC administered prior to dextrose challenge measured after 90 mins by oral glucose tolerance test; type: functional
# Mus musculus [21] = experiment: Antihyperglycemic activity in fasted C57BL/6 mouse assessed as reduction in glucose AUC (0 to 120 mins) at 30 mg/kg, po administered prior to dextrose challenge by oral glucose tolerance test; type: functional; parameters: scale not given: the % may be the effect or the level left
# Method in brief: (§1)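 Lean mice given the compound orally (1 to 30 mpk), then orally challenged with 5 g/kg dextrose. Glucose excursion expressed as AUC0–120 min reduction versus vehicle. N = 7 per group; ANOVA with Dunnett's post-test.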
# Mus musculus [22] = experiment: Antihyperglycemic activity in fasted C57BL/6 mouse assessed as reduction in glucose AUC (0 to 120 mins) at 3 mg/kg, po administered prior to dextrose challenge by oral glucose tolerance test; type: functional; parameters: scale not given: the % may be the effect or the level left; method in brief: as §1
# Mus musculus [23] = experiment: Antihyperglycemic activity in fasted C57BL/6 mouse assessed as reduction in glucose AUC (0 to 120 mins) at 1 mg/kg, po administered prior to dextrose challenge by oral glucose tolerance test; type: functional; parameters: scale not given: the % may be the effect or the level left; method in brief: as §1
# [24] = Drug level in fasted C57BL/6 mouse plasma at 30 mg/kg, po measured after 2.5 hrs post dose; type: ADME, organism-based
# Method in brief: (§2)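 Plasma sampled from the oral glucose tolerance test mice (5 g/kg dextrose challenge) at 2.5 h after oral dosing. Total drug level measured; free level derived using the unbound plasma fraction.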
# [25] = Drug level in fasted C57BL/6 mouse plasma at 3 mg/kg, po measured after 2.5 hrs post dose; type: ADME, organism-based; method in brief: as §2
# [26] = Drug level in fasted C57BL/6 mouse plasma at 1 mg/kg, po measured after 2.5 hrs post dose; type: ADME, organism-based; method in brief: as §2
# [27] = Fraction unbound in fasted C57BL/6 mouse plasma at 30 mg/kg, po measured after 2.5 hrs post dose; type: ADME, organism-based; conditions: in vivo
# Cytochrome P450 2D6, sequence (P10635 whole entry): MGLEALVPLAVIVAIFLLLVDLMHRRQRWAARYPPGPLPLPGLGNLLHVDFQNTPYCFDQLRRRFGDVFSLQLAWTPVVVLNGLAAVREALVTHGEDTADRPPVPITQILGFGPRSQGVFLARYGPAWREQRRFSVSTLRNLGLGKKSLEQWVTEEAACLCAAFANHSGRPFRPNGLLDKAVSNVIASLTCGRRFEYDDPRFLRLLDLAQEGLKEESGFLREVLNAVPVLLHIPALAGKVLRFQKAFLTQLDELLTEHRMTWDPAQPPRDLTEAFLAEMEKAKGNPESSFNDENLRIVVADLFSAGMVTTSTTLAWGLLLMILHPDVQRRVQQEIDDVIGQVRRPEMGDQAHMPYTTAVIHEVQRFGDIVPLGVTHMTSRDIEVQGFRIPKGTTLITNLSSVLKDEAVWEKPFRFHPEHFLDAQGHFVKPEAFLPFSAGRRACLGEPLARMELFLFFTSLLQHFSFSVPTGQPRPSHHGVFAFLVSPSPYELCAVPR
# Sodium channel protein type 5 subunit alpha, sequence (Q14524 whole entry): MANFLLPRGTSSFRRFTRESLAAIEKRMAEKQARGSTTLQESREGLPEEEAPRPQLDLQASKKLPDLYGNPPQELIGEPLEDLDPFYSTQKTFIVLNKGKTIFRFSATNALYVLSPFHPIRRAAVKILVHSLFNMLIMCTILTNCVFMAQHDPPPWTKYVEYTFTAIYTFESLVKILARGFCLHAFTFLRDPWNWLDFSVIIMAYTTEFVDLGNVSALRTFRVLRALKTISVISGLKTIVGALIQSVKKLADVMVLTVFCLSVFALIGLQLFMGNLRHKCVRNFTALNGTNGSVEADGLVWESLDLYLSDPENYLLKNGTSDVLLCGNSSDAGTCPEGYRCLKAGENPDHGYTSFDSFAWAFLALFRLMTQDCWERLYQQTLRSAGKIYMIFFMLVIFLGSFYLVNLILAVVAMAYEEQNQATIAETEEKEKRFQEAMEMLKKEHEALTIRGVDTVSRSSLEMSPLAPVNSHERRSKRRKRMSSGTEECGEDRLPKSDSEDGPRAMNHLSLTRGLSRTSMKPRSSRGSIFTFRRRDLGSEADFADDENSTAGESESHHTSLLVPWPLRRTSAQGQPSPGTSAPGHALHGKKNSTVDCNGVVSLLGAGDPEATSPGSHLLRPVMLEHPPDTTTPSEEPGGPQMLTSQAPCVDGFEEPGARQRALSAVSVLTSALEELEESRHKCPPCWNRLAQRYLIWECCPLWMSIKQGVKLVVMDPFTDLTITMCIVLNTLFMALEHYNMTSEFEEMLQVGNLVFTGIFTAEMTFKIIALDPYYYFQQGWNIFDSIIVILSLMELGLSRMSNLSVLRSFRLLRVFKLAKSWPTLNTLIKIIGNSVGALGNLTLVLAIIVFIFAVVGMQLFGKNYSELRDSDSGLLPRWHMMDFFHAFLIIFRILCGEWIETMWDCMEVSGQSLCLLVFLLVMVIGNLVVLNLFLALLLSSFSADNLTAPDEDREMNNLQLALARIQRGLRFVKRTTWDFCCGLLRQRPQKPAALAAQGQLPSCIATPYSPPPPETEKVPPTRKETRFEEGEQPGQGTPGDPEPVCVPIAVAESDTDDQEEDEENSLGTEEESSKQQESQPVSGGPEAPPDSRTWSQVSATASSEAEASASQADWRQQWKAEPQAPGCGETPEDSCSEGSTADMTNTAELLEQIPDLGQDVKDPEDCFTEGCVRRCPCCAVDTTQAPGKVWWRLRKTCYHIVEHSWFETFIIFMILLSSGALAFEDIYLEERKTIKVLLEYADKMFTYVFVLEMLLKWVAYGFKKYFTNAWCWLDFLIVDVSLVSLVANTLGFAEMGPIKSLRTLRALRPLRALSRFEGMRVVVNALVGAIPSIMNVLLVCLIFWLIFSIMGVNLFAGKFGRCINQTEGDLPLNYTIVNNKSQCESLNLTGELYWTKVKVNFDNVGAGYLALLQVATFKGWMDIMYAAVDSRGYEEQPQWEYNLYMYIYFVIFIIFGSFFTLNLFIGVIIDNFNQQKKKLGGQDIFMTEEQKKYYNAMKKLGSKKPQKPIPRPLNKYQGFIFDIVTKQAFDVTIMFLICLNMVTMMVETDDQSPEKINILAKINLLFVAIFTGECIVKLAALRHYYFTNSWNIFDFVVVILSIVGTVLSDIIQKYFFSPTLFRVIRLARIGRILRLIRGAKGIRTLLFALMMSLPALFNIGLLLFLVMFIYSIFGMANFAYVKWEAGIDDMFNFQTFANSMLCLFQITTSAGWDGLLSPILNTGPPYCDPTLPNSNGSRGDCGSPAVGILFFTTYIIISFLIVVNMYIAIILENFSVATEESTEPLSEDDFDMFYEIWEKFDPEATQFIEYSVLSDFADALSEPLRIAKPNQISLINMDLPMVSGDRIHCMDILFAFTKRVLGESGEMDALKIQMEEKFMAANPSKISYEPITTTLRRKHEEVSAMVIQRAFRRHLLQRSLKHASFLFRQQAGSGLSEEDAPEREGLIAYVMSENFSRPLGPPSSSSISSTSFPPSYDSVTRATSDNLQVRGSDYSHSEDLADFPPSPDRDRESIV
# Voltage-dependent L-type calcium channel subunit alpha-1C, sequence (Q13936 whole entry): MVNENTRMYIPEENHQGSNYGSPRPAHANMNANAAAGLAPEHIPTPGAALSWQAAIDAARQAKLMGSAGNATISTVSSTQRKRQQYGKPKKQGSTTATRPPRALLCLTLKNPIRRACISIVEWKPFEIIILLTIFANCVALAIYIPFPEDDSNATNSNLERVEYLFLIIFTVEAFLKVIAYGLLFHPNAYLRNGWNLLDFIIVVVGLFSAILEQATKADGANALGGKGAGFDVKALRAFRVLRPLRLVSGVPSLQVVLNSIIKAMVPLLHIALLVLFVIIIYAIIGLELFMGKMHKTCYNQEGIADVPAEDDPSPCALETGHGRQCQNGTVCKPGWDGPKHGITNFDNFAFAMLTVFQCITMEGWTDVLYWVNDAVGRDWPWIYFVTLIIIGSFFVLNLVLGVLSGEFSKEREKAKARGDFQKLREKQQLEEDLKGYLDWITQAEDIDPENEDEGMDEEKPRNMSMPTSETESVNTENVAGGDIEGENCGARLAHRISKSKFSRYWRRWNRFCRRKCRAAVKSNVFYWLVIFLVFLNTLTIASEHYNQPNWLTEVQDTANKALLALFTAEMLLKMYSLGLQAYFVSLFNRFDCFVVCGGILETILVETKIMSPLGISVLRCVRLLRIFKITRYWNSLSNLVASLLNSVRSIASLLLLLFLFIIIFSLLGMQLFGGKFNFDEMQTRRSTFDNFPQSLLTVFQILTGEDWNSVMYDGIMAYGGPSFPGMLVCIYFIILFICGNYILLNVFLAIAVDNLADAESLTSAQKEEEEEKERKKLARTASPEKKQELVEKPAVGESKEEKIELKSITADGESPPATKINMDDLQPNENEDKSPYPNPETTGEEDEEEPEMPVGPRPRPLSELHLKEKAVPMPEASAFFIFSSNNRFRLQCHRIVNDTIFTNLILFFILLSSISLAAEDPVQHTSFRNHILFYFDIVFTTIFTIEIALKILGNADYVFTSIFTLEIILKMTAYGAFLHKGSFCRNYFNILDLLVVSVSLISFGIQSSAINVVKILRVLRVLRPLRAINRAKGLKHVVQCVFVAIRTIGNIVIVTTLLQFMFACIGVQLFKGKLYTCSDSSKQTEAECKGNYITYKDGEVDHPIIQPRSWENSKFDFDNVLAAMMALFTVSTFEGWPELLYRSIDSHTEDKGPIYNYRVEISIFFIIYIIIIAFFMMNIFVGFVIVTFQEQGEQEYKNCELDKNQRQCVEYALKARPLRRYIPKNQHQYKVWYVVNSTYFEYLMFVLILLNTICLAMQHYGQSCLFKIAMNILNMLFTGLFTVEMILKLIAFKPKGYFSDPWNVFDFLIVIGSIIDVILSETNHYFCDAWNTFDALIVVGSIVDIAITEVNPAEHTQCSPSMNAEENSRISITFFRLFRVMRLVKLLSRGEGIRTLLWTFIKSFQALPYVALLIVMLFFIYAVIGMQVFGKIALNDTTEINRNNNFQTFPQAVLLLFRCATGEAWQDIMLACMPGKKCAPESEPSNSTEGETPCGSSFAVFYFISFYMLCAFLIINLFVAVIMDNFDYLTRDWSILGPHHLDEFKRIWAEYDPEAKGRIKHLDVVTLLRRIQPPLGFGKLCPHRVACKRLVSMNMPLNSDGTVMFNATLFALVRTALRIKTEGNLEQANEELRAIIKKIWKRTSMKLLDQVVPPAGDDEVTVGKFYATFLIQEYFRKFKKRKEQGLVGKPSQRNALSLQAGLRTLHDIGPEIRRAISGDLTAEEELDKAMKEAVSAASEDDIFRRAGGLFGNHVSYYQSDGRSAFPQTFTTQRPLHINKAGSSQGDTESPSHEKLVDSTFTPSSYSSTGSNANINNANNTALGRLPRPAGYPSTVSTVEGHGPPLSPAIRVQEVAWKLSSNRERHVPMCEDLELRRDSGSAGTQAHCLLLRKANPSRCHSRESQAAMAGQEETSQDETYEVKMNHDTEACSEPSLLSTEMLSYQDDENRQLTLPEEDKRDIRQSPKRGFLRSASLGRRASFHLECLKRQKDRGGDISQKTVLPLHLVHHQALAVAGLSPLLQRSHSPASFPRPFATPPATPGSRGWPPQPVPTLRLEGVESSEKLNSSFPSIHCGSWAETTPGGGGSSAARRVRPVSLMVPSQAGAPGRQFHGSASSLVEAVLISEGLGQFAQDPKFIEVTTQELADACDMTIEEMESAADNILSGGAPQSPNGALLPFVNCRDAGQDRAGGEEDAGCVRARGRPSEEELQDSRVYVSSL
smiles,measurement,setting,value
Cc1nccn1-c1ccc(-c2cn(CC(=O)Nc3cccc(Cl)c3Cl)nn2)cc1,EC50,[1],0.025 µM
same,EC50,[2],0.027 µM
same,EC50,[3],0.012 µM
same,EC50,[4],0.003 µM
same,"remaining at 0.5 h, 1 µM",[5],56%
same,"remaining at 0.5 h, 1 µM",[6],75%
same,"remaining at 0.5 h, 1 µM",[7],63%
same,solubility,[8],170 µM
same,solubility,[9],5 µM
same,logD,[10],2.42
same,IC50,Cytochrome P450 2D6,9.4 µM
same,IC50,Cytochrome P450 3A4,15 µM
same,IC50,[11],21 µM
same,IC50,[12],21 µM
same,"Papp at 3 h, 5 µM",[13],28 ×10⁻⁶ cm/s
same,clearance,[14],13 mL/min/kg
same,CL free,[15],1000 mL/min/kg
same,half-life,[16],54 min
same,bioavailability,[17],56%
same,fraction unbound,[18],0.013
same,Activity,[19],Active
same,Activity,Mus musculus [20],Dose-dependent effect
same,Activity,Mus musculus [21],89%
same,Activity,Mus musculus [22],79%
same,Activity,Mus musculus [23],49%
same,concentration at 2.5 h,[24],11500 nM
same,concentration at 2.5 h,[25],274 nM
same,concentration at 2.5 h,[26],44 nM
same,Cp(f),[27],149 nM
